Values after ≈ are worked out from the molar mass of the structure shown.

The nature of data set [1]: Clearance in Wistar-Han rat hepatocytes at 1 uM measured for 2 to 90 mins by LC-MS/MS. Type of data set: ADME, cell-based, Hepatocyte. The following applies: Wistar-Han, time 2-90 min.
The nature of data set [2]: Metabolic stability in Wistar-Han rat hepatocytes at 1 uM measured for 2 to 90 mins by LC-MS/MS. Type of data set: ADME, cell-based, Hepatocyte. The following applies: time 2-90 min.
Data set [3] can be described thus: Aqueous solubility of the compound at pH 6.5 for 24 hrs by HPLC-MS/MS. Type of data set: physicochemical.
For a further data set, the system named is A2780. Put plainly: cells. The note with it: Homo sapiens, A2780, 96 h. Type of data set: functional, cell-based.
Data set [4] can be described thus: Apparent permeability of the compound across apical side to basolateral side in human CaCo-2 cells at 2 uM incubated for 2 hrs. Type of data set: ADME, cell-based. In short, it runs like this:
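Caco-2 monolayers with TEER of at least 400 Ω·cm². Compound (predissolved in DMSO) added apically or basolaterally at a final 2 μM and incubated 2 h at 37 °C, in triplicate. Both compartments were sampled before and after, MeOH-precipitated and analysed by LC–MS/MS. Papp = (Vr/P0)(1/S)(P2/t).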

Data set [5] is described as follows: Efflux ratio of apparent permeability across basolateral to apical side over apical to basolateral side in human Caco2 cells at 2 uM incubated for 2 hrs. The following applies: Caco-2. For orientation: Caco-2 cells form a polarised layer with tight junctions and transporters.
Data set [6] is described as follows: Clearance in Wistar-Han rat blood at 0.3 to 0.5 mg/kg, iv measured upto 24 hrs by HPLC with LC-MS/MS. Type of data set: ADME, organism-based. The note with it: dose 0.3-0.5 mg/kg.
Data set [7] can be described thus: Volume of distribution at steady state in Wistar-Han rat blood at 0.3 to 0.5 mg/kg, iv measured upto 24 hrs by HPLC with LC-MS/MS. Type of data set: ADME, organism-based. The note with it: dose 0.3-0.5 mg/kg, read-out: Vdss.
Data set [8] in a line: Half life in Wistar-Han rat blood at 0.3 to 0.5 mg/kg, iv measured upto 24 hrs by HPLC with LC-MS/MS. The following applies: dose 0.3-0.5 mg/kg. Type of data set: ADME, organism-based.
The next data set relates to MOLM-13. Put plainly: cells. Type of data set: functional, cell-based. The following applies: Homo sapiens, MOLM-13, 96 h.
Data set [9] in a line: Aqueous solubility of the compound at pH 4 for 24 hrs by HPLC-MS/MS. Type of data set: physicochemical.

`COc1cc(F)ccc1-c1nc(Nc2cc(F)c(F)c(CS(C)(=N)=O)c2)ncc1F` (stereo not given): in data set [1], the CLhep predicted at 1 µM is 41.7 mL/min/kg. Further, in data set [2], the Stability result is “Stable”.

As a reminder, the solubility is the dissolved amount per volume that the medium holds. One may read the IC50 as the concentration at which inhibition is half-maximal. Higher therefore signals a need for much substance. A word on the Papp A→B: it is the apparent permeability from the apical to the basolateral side of a cell layer. The efflux ratio is a quotient of directional permeabilities that is used to spot active efflux. For the compound `COc1cc(F)ccc1-c1nc(Nc2cncc(CS(C)(=N)=O)c2)ncc1F` (stereo not given), the concentration in solution in [3] (solubility at 24 h) was 103 µg/mL (≈ 254 µM). In addition, the CLhep predicted at 1 µM in data set [1] is 18.3 mL/min/kg. Moreover, the IC50 with A2780 came to 0.046 µM. Moreover, the Papp A→B at 2 h, 2 µM in [4] was 2.3 ×10⁻⁶ cm/s. The efflux ratio at 2 h, 2 µM in [5] is above 10.

For `COc1cc(F)ccc1-c1nc(Nc2cc(F)cc(CS(C)(=N)=O)c2)ncc1F` (stereo in doubt; 9), the concentration in solution in data set [3] (solubility at 24 h) came to 24 µg/mL (≈ 56.8 µM). The CLhep predicted at 1 µM in data set [1] is 28.3 mL/min/kg.

In data set [3], `COc1cc(F)ccc1-c1nc(Nc2cc(F)c(F)c(CS(C)(=O)=NC#N)c2)ncc1F` (stereo not given) displayed a solubility at 24 h of 0.2 µg/mL (≈ 0.43 µM). The CLhep predicted at 1 µM in data set [1] was 55 mL/min/kg. Further, the IC50 with A2780 turned out to be 0.037 µM. Further, the Stability entry in data set [2] is recorded as “Unstable”.

With `COc1cc(CS(C)(=N)=O)cc(Nc2ncc(F)c(-c3ccc(F)cc3OC)n2)c1` (stereo not given), the solubility at 24 h in [3] came to 5 µg/mL (≈ 11.5 µM). In addition, the CLhep predicted at 1 µM in data set [1] was 38.3 mL/min/kg.

By clearance is commonly meant the rate of elimination divided by the concentration. The term half-life denotes how long it takes for the measured level to halve. Regarding `COc1cc(F)ccc1-c1nc(Nc2cc(F)cc(CS(C)(=N)=N)c2)ncc1F`, the solubility at 24 h in [3] amounted to 155 µg/mL (≈ 368 µM). Besides, the CLhep predicted at 1 µM in data set [1] is 35 mL/min/kg. This compound also gave an IC50 in the data set on A2780 of 0.184 µM. For the same compound, in [4], the Papp A→B at 2 h, 2 µM amounted to 5 ×10⁻⁶ cm/s. The clearance in [6] is 55 mL/min/kg. For the same compound, the Vd in data set [7] is 2.2 L/kg. Moreover, the half-life in data set [8] is 36 min.

Regarding `COc1cc(F)ccc1-c1nc(Nc2cc(F)cc(CS(=O)(CCCO)=NC#N)c2)ncc1F` (stereo not given), in [3], the solubility at 24 h is 0.5 µg/mL (≈ 1.02 µM). Also, the CLhep predicted at 1 µM in data set [1] is 58.3 mL/min/kg. In the data set on A2780, this compound registered an IC50 of 0.262 µM.

As to `COc1cc(F)ccc1-c1cc(Nc2cc(CS(C)(=N)=O)ccn2)ncn1` (stereo not given), the solubility at 24 h in data set [3] stood at 2 µg/mL (≈ 5.16 µM); in data set [9] it was 43 µg/mL (≈ 111 µM). In addition, the IC50 in the data set on A2780 was 0.126 µM; in the data set on MOLM-13, 0.08 µM. Besides, in [4], the Papp A→B at 2 h, 2 µM worked out at 2.6 ×10⁻⁶ cm/s. Also, in [5], the efflux ratio at 2 h, 2 µM stood at 9.3.

For the compound `COc1cc(F)ccc1-c1cc(Nc2cc(C[S@](C)(=N)=O)ccn2)ncc1F`, the values for the IC50 with A2780 and in the data set with MOLM-13 were 0.052 µM and 0.042 µM, respectively.

For the compound `COc1cc(F)ccc1-c1nc(Nc2cc(F)cc(CS(=N)(=O)CCCN)c2)ncc1F` (stereo not given), the solubility at 24 h in [3] was 294 µg/mL (≈ 632 µM). For the same compound, the CLhep predicted at 1 µM in data set [1] is 18.3 mL/min/kg. In the data set with A2780, this compound registered an IC50 of 0.226 µM.

The compound `COc1cc(F)ccc1-c1nc(Nc2cc(F)cc(CN)c2)ncc1F` yielded a solubility at 24 h in [3] of 17 µg/mL (≈ 47.2 µM). Besides, the CLhep predicted at 1 µM in [1] is 50 mL/min/kg. Also, inhibition in the data set on A2780 was half-maximal at 0.692 µM (IC50). In addition, the Stability entry in [2] is recorded as “Unstable”.

Values taken from ChEMBL document CHEMBL5036331 (J Med Chem, 2021).
